Results on four compounds are retold here after ChEMBL document CHEMBL1671826, “Effect of Inhibiting Histone Deacetylase with Short-Chain Carboxylic Acids and Their Hydroxamic Acid Analogs on Vertebrate Development and Neuronal Chromatin” (ACS Med Chem Lett, 2011).

Activity calls are given as the source filed them. The rule behind the calls is not given here.

Data set [1] has as its target T1, Histone deacetylase 8 (Homo sapiens, UniProt Q9BY41).
T1 sequence (Q9BY41 whole entry): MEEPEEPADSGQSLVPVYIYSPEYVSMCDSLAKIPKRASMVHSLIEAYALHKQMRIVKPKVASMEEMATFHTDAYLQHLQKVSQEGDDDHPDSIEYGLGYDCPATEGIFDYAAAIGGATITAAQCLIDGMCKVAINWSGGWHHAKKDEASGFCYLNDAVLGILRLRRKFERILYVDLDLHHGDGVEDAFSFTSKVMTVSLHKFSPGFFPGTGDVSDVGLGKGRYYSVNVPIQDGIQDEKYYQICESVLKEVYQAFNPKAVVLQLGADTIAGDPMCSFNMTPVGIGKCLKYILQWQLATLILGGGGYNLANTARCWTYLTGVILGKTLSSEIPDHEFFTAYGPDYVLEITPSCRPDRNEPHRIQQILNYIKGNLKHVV
Put plainly: Inhibition of human recombinant HDAC8. Put shortly: (§1)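 Recombinant HDAC isoforms incubated with acetyl-lysine tripeptide–AMC substrate (mimics histone H4 K12), or trifluoroacetyl-lysine-AMC for class IIa enzymes, each substrate at its Km; trypsin cleavage of deacetylated product releases fluorescent AMC. IC50 from two experiments in duplicate, mean ± SD.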

The target of data set [2] is Histone deacetylase 5 (Homo sapiens, UniProt Q9UQL6). Put plainly: Inhibition of human recombinant HDAC5. A digest of the protocol: as §1
Sequence of Histone deacetylase 5 (Q9UQL6 whole entry): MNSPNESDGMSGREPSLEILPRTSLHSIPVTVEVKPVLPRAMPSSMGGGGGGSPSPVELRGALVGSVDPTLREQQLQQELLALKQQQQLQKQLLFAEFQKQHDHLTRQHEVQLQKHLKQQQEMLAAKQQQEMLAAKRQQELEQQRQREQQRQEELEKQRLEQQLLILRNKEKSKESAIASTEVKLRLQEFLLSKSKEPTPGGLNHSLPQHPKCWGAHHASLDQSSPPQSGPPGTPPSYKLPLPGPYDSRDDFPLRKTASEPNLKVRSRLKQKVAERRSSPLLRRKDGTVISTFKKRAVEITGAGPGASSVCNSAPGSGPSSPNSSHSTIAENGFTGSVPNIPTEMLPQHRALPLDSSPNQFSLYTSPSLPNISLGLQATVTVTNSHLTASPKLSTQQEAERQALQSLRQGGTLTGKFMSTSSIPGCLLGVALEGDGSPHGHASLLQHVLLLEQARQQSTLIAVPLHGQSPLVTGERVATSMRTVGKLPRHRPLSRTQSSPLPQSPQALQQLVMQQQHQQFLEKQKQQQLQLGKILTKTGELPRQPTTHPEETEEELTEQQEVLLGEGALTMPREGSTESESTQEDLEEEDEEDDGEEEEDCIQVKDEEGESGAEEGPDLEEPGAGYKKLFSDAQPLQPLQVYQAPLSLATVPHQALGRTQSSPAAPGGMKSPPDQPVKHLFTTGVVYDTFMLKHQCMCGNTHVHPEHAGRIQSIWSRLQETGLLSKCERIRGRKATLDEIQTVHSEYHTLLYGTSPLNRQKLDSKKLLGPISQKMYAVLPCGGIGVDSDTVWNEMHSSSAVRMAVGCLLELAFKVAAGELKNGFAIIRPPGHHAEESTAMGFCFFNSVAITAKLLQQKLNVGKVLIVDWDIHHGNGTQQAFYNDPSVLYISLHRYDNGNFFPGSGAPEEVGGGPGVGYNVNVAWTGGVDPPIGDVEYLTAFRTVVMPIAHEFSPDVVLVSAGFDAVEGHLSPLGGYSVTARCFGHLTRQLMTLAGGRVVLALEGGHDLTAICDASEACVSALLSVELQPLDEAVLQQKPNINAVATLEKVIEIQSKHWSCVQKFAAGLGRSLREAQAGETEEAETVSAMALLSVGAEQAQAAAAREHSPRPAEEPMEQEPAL
Data set [3] is filed under the species Mus musculus. In words: Inhibition of HDAC in mouse primary forebrain neurons assessed as acetylation of histone H3 lysine 9 at 92.5 uM after 24 hrs by immunofluorescence assay.
Data set [4] addresses T2, Protein deacetylase HDAC6 (Homo sapiens) (UniProt Q9UBN7).
T2 sequence (whole entry): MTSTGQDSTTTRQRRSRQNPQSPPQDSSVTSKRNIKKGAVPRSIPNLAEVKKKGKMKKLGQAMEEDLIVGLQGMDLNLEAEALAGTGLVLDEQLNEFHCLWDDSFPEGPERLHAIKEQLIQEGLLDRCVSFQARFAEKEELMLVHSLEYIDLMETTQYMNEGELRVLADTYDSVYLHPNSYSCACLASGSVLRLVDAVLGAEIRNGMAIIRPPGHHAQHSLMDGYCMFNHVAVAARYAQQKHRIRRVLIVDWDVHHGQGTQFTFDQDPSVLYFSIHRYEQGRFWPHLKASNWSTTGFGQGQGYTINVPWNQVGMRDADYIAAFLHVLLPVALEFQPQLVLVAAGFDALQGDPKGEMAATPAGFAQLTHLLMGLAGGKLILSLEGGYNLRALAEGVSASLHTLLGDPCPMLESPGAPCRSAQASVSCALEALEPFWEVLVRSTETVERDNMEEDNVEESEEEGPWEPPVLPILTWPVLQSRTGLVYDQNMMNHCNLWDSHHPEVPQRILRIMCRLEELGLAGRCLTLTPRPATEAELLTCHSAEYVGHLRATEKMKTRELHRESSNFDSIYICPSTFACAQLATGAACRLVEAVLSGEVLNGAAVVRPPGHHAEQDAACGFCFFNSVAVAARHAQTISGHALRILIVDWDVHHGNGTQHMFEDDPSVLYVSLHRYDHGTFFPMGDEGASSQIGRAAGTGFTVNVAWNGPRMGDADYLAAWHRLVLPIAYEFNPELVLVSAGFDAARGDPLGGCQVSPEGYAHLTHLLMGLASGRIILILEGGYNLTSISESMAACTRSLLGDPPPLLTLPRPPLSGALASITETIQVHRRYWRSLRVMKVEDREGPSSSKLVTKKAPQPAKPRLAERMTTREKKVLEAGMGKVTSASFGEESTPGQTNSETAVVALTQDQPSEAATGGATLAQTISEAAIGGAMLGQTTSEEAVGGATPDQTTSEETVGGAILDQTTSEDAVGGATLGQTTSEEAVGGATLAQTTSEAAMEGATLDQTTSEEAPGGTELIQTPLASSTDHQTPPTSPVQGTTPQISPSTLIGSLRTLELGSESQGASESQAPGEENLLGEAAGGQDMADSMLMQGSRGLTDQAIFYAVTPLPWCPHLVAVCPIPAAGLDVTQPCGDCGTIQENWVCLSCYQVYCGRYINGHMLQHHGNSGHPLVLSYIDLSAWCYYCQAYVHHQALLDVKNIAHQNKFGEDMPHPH
Put plainly: Inhibition of HDAC6 in human HeLa cells assessed as acetylation of tubulin after 24 hrs by immunofluorescence assay. It is filed as cell-based. Put shortly:
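HeLa cells treated 24 h at the indicated doses; tubulin acetylation quantified by immunofluorescence.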

For data set [5], the target named is Histone deacetylase 4 (Homo sapiens, UniProt P56524). In words: Inhibition of human recombinant HDAC4. Put shortly:
as §1

Data set [6] concerns the target Histone deacetylase 9 (Homo sapiens, UniProt Q9UKV0). Put plainly: Inhibition of human recombinant HDAC9. Put shortly:
as §1

Data set [7] addresses Histone deacetylase 2 (Homo sapiens, UniProt Q92769). Put plainly: Inhibition of human recombinant HDAC2. Put shortly:
as §1

Data set [8] concerns the target T3, Protein deacetylase HDAC6 (Homo sapiens, UniProt Q9UBN7).
T3 sequence (Q9UBN7 whole entry): T2 sequence (whole entry)
Put plainly: Inhibition of human recombinant HDAC6. A digest of the protocol: as §1

The target in data set [9] is Histone deacetylase 3 (Homo sapiens, UniProt O15379). Put plainly: Inhibition of human recombinant HDAC3. Put shortly: as §1
Sequence of Histone deacetylase 3 (O15379 whole entry): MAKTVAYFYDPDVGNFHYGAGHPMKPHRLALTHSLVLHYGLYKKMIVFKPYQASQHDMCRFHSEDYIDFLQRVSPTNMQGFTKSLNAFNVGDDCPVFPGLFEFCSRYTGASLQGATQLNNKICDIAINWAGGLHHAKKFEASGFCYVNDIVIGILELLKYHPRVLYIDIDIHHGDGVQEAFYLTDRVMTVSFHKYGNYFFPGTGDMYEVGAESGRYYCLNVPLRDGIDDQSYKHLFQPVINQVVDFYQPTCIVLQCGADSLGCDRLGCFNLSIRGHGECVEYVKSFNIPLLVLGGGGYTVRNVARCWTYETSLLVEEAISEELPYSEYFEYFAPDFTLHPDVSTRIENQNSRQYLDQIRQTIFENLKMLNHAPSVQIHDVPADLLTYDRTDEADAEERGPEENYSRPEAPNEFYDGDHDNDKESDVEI
The target in data set [10] is T4, Histone deacetylase 7 (Homo sapiens, UniProt Q8WUI4).
T4 sequence (Q8WUI4 whole entry): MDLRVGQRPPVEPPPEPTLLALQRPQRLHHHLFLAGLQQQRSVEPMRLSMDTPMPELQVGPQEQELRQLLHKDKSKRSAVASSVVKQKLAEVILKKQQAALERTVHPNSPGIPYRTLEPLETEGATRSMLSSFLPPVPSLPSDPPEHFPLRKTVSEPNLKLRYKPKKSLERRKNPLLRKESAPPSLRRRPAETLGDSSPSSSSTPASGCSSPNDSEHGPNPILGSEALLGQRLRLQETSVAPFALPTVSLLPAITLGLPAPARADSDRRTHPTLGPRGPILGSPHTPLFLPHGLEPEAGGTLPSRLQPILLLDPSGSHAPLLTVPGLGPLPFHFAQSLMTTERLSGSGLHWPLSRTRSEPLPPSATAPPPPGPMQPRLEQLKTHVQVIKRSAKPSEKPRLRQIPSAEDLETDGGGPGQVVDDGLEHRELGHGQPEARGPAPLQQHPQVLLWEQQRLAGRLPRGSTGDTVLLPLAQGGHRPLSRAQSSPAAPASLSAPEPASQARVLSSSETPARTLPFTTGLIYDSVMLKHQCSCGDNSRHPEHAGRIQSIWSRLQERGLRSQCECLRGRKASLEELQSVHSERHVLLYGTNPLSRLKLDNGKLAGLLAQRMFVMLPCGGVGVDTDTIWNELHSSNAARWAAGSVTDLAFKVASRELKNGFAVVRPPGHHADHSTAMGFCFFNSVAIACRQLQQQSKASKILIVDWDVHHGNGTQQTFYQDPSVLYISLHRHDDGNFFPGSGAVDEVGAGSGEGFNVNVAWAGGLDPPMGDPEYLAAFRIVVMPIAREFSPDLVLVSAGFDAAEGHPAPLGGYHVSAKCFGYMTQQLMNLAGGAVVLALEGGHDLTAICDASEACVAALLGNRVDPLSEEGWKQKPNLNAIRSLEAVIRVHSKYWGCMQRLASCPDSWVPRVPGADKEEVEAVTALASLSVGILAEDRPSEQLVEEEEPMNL
In words: Inhibition of human recombinant HDAC7.

Data set [11] has as its target Histone deacetylase 1 (Homo sapiens, UniProt Q13547). Put plainly: Inhibition of human recombinant HDAC1. A digest of the protocol: as §1
The species entered for data set [12] is Xenopus laevis. In words: Induction of developmental deffects in frog embryos assessed as heart looping and pigment deffects at 2 mM after 18 hrs. It is filed as organism-based. The note with it: in vivo, 2000 µM. A digest of the protocol: (§2)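 Xenopus laevis embryos exposed in the whole-organism development assay at 2 mM and scored morphologically for loss of anterior structures, shortened anterior–posterior axis, and heart looping and pigment defects; compared with untreated embryos.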

For data set [13], the species on record is Xenopus laevis. In words: Induction of developmental deffects in frog embryos assessed as shortening of anterior-posterior axis at 2 mM after 18 hrs. The class given is organism-based. To be noted: in vivo, 2000 µM. Put shortly: as §2
The species entered for data set [14] is Xenopus laevis. Put plainly: Induction of developmental deffects in frog embryos assessed as loss of anterior structures at 2 mM after 18 hrs. The class given is organism-based. To be noted: in vivo, 2000 µM. Put shortly:
as §2

Sequence of Histone deacetylase 9 (Q9UKV0 whole entry): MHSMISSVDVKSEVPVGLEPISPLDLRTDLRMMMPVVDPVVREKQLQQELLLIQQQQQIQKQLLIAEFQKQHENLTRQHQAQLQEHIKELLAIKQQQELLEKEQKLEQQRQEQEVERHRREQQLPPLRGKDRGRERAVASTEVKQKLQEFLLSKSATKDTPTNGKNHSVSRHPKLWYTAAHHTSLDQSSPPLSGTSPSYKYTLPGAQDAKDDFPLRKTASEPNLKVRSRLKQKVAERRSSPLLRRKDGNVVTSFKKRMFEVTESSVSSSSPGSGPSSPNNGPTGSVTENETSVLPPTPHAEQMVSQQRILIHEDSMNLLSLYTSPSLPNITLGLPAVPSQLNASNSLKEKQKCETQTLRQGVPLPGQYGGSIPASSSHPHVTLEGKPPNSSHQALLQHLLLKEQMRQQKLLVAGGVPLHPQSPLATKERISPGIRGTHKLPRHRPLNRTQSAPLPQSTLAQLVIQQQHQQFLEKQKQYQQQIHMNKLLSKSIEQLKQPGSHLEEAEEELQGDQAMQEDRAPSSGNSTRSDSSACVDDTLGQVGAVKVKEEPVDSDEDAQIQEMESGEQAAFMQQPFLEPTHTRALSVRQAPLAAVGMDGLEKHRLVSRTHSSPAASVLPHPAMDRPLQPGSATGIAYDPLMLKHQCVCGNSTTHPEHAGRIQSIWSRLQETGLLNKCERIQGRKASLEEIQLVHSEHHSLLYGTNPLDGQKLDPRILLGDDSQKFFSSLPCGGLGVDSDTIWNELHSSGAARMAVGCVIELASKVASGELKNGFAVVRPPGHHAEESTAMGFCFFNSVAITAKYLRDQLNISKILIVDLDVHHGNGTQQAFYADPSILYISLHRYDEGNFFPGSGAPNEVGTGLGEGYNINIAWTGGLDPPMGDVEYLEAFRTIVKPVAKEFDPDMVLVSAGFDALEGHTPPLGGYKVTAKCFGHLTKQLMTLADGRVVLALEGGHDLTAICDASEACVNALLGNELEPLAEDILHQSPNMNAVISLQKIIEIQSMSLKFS
Sequence of Histone deacetylase 2 (Q92769 whole entry): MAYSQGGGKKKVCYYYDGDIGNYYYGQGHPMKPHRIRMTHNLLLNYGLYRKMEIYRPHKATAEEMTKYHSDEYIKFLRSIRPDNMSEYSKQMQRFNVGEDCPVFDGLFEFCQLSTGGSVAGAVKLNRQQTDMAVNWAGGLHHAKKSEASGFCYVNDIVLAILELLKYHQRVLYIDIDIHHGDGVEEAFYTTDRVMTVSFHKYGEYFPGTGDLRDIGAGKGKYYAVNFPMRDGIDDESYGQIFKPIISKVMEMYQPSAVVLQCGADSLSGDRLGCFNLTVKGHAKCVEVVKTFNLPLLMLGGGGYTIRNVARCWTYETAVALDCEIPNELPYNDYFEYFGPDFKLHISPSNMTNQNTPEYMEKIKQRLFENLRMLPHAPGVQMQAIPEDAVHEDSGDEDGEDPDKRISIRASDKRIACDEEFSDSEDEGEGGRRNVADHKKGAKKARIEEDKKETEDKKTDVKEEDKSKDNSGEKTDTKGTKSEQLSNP
Sequence of Histone deacetylase 1 (Q13547 whole entry): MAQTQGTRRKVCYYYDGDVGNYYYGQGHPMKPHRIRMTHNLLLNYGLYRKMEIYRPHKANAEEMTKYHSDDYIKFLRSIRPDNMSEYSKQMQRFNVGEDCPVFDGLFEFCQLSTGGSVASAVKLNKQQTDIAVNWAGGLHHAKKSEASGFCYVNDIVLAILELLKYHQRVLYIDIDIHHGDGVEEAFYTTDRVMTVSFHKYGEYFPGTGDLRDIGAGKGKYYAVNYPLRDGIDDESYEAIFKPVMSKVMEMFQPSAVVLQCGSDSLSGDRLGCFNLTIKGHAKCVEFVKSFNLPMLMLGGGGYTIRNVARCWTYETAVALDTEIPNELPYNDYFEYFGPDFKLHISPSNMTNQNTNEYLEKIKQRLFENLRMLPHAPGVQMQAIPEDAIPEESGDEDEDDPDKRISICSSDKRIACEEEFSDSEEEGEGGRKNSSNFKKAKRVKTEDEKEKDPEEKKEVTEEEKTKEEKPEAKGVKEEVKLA
Sequence of Histone deacetylase 4 (P56524 whole entry): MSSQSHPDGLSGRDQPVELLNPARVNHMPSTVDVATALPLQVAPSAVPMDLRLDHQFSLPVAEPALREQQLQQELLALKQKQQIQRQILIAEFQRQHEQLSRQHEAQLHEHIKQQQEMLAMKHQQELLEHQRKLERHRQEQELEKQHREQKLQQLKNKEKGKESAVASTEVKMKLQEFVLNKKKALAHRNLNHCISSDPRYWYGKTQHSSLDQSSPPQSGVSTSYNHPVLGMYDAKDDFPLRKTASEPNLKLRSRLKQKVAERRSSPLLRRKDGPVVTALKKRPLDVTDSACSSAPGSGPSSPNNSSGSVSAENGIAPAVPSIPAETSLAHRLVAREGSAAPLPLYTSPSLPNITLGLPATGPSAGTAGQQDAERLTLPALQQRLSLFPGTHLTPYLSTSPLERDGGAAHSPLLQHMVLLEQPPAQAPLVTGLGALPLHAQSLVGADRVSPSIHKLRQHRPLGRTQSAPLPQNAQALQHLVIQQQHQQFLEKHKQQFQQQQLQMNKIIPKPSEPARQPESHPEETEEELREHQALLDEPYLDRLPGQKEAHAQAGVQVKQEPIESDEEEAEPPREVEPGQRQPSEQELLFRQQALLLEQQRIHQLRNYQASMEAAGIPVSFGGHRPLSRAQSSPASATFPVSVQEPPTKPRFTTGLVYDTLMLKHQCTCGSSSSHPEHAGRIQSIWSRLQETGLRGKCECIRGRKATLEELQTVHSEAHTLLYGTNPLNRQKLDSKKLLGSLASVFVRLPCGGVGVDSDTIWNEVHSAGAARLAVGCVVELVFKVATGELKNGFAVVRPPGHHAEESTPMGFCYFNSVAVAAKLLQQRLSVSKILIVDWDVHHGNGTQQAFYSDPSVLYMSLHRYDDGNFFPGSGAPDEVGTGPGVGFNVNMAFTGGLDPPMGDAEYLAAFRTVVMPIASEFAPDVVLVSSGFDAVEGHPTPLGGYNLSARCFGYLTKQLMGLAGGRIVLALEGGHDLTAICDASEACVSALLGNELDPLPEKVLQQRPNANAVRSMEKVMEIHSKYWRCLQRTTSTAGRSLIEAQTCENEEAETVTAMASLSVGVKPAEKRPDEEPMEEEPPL

As for `O=C(CCCc1ccccc1)NO` [PHENYLBUTYRYLHYDROXAMIC ACID], the IC50 was 4 µM in data set [1]; 25 µM in [2]; 140 µM in data set [5]; 430 µM in [6]; 0.6 µM in data set [7]; 0.5 µM in data set [8]. In addition, the inhibition result in data set [3] and in data set [4] was “Active” each time.

Consider `CCCC(=O)NO` [BUTYRYLHYDROXAMIC ACID], for which the IC50 was 26 µM in data set [1]; 360 µM in [2]; 10 µM in data set [9]; more than 1000 µM in [10]; 7 µM in [11]; more than 2000 µM in data set [5]. For the same compound, the IC50 in [6] was more than 2000 µM; in data set [7], 9 µM; in [8] it was 2 µM. Besides, the inhibition entry in [3] and in data set [4] was “Active” throughout.

Regarding `CCCC(=O)O` [BUTYRIC ACID], the IC50 is 15 µM in [1]; more than 2000 µM in data set [2]; 9 µM in data set [9]; more than 2000 µM in [10]; 16 µM in data set [11]; more than 2000 µM in data set [5]. Also, the IC50 in data set [6] was more than 2000 µM; in [7], 12 µM; in [8], more than 2000 µM. Also, the inhibition entry in data set [3] and in data set [4] was “inactive” in each case.

As for `CCCC(CCC)C(=O)O` [VALPROIC ACID], the Activity entry in data set [12], in data set [13] and in data set [14] was “Toxic” throughout. Further, the IC50 in data set [2] is more than 2000 µM; in data set [10] it was more than 2000 µM; in [11], 39 µM; in data set [5] it was more than 2000 µM; in data set [6], more than 2000 µM; in [8], more than 2000 µM. Also, the inhibition result in data set [3] and in data set [4] was “inactive” in each case.

In general, IC50 refers to the midpoint of a concentration-inhibition curve.
